# PRMT1 FP inh = PRMT1 (human) inhibition, primary screen | Q99873 | recombinant PRMT1, activity-based probe fluorescence polarization | inhibition, % at 2.79 µM | actives 1.3% (n = 370,000);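 active means inhibition above about 21% made by adding two undisclosed values, limit read from the data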
# ABHD4 inh = ABHD4 (mouse) inhibition, primary FP screen; actives 0.54% (n = 370,000); purified mABHD4, FP-Rh probe fluorescence polarization; inhibition, % at 8.92 µM; AID 720543; Q8VD66;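 active means inhibition exceeding the mean over every tested compound plus 3 SD, cut at about 30% in these data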;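 further: 0% = plate median of compound wells and 100% = S159A mutant with DMSO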
# Target sequence (Q8VD66 whole entry, looked up): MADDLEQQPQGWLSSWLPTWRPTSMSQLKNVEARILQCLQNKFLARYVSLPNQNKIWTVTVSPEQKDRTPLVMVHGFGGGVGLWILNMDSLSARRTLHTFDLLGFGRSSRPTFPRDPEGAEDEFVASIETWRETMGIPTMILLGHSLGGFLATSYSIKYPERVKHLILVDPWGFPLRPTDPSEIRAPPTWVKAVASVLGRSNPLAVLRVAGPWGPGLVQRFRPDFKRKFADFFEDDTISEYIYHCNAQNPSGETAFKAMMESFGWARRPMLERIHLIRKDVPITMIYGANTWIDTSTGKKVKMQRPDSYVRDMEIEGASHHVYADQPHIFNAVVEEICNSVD
#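 Material: mouse ABHD4 enzyme, wild type; Benchmarks: S159A mutant high control, sample median low control; Buffer or medium: HEPES pH 7.0, NaCl, Pluronic buffer; Signal: fluorescence polarization; Read-out: percent inhibition of probe binding, normalized to plate controls; Timing: pre-incubation 45 min, probe exposure 60 min, at 25 °C; Dosing: 8.92 µM, single dose.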
# TCR CD3 inh = blocks the human TCR-CD3 interaction. TAMRA-labeled TCR probe fluorescence, biochemical. inhibition, % at 9.4 µM. actives 0.37% (n = 360,000). AID 651800; in the data active means inhibition above about 19%;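 further: recombinant mutant TCR 2C K166C tagged with TAMRA read by polarization; 0% = receptor in buffer alone and 100% = receptor with positive control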
# SIAE primary = human SIAE inhibition, primary screen; Q9HAT2; SIAE FP-Rh probe binding, fluorescence polarization; inhibition, % at 9.66 µM; actives 0.69% (n = 370,000); AID 1053197;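 active means inhibition above a cutoff: mean of compounds within the control limits plus 3 SD of those, cut at about 17% in these data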;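 further: 0% = plate median of compound wells and 100% = probe without SIAE protein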
# rCAG RNA binder = binds r(CAG) RNA repeats; r(CAG) RNA repeat, TO-PRO-1 dye displacement fluorescence; inhibition, % at 3 µM; actives 1.3% (n = 370,000); AID 651821;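 active means inhibition above the plate cutoff, the mean of all test compounds on that plate plus 3 SD, cut at about 35% in these data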;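 further: 0% = DMSO alone and 100% = 100 µM mitoxantrone as full dye displacement; higher means more dye released from RNA so lower well fluorescence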
# rCAG bind conf = r(CAG) RNA repeat binding, confirmation; shares compounds with rCAG RNA binder; TO-PRO-1 dye displacement fluorescence; inhibition, % at 3 µM; actives 70% (n = 4,300); AID 652065;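 active means inhibition above a per-plate cutoff, the mean inhibition of sample wells plus 3 SD, cut at about 35% in these data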;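 further: loss of TO-PRO-1 fluorescence as compound displaces dye from 1x1 AA loop RNA; 0% = DMSO only wells and 100% = 100 µM mitoxantrone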
# DNA CAG counter = disrupts DNA CAG TO-PRO-1 complex, flagging rCAG hits | shares compounds with rCAG RNA binder | d(CAG) DNA oligo TO-PRO-1 dye displacement, fluorescence | inhibition, % at 3 µM | actives 94% (n = 4,300);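 active means inhibition above its plate's cutoff, the mean test-well inhibition plus 3 SD, cut at about 4.8% in these data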;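 further: 0% = DNA dye mix with DMSO and 100% = 100 µM mitoxantrone; hits displace the dye from DNA and so lower well fluorescence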
# * = called active by the depositor; / = no result shown. An excerpt weighted towards active compounds, which were near 3.3% of everything screened.
SMILES,PRMT1 FP inh,ABHD4 inh,TCR CD3 inh,SIAE primary,rCAG RNA binder,rCAG bind conf,DNA CAG counter
CCOC(=O)c1c(-c2ccc(C)o2)csc1NC(=O)COC(=O)c1cccs1,2,-8,8,-4,5,/,/
Cc1ccc(Cl)c2sc(NC(=O)C3=COCCO3)nc12,1,-12,4,-38,9,/,/
O=C(O)CCn1cc(/C=C/C(=O)c2ccc(Cl)cc2)c(-c2ccc(Br)cc2)n1,3,-33,3,-17,59*,84*,49*
O=[N+]([O-])c1cccc(-c2noc(-c3ccco3)n2)c1,5,1,-4,-5,-2,/,/
CC(=O)Nc1cccc(C(=O)/C=C/c2ccc(/C=C/C(=O)c3cccc(NC(C)=O)c3)cc2)c1,1,-3,0,-12,6,/,/
Cc1ccc(-c2ccc(/C=N\NC(=O)c3cc4c(ccc5ccccc54)o3)o2)cc1[N+](=O)[O-],-3,-4,3,2,3,/,/
CC1(C(=O)NS(=O)(=O)c2cccc(Cl)c2)CCN1C(=O)C1(c2ccc(Cl)cc2)CCC1 (stereo unspecified),0,-2,-3,-8,61*,67*,18*
COC(=O)Cn1c(=O)c2c(n(Cc3ccccc3)c1=O)N/C(=C/c1ccc(Br)cc1)C2=O,1,-4,-4,-3,62*,75*,40*
CCCCn1nnnc1C(c1ccccc1)N1CCN(c2ccccn2)CC1 (stereo unspecified),0,3,0,8,0,/,/
CCn1nc(NS(=O)(=O)c2ccccc2[N+](=O)[O-])c2cc3cccc(C)c3nc21,7,20,3,9,74*,54*,21*
Cc1noc(NS(=O)(=O)c2ccc(N/C=C\C(=O)c3ccc4c(c3)OCO4)cc2)c1C,0,-11,8,2,44*,43*,14*
CCOC(=O)[C@@]12CN(C(=O)OC(C)(C)C)CC=C1N(Cc1ccc(OC)cc1)C(=O)[C@H]2CC(=O)NCc1cccs1,2,6,/,-2,0,/,/
CCc1ccc([C@@H]2CC=C(C(=O)O)[C@H](c3ccc(C(C)(C)C)cc3)N2S(=O)(=O)c2ccc(C)cc2)cc1,5,7,-4,-16,92*,85*,53*
CC(C)(C)c1ccc(C(=O)NC(CC(=O)O)c2ccc(OC3CCCC3)cc2)cc1 (stereo unspecified),5,-14,-5,-7,39*,43*,8.0*
NC(=O)CSc1nnc(-c2ccco2)n1-c1ccccc1,-5,1,4,1,-3,/,/
CCOc1ccc(N2C(=O)CC(N3CCN(c4ccc([N+](=O)[O-])cc4)CC3)C2=O)cc1 (stereo unspecified),10,5,-3,2,0,/,/
O=C(O)/C(=C\c1cccc(C(F)(F)F)c1)c1ccc(S(=O)(=O)N2CCCC2)s1,-3,2,7,1,36*,26,5.5*
Nc1c(C(=O)NCC(O)c2ccccc2)cnn1-c1ccccc1 (stereo unspecified),-5,2,/,-1,3,/,/
Cc1noc(NS(=O)(=O)c2ccc(NC(=O)c3cc(=O)c4ccccc4o3)cc2)c1C,-7,0,4,-4,37*,13,2
O=C(Nc1ccccc1Cl)c1cccs1,0,-4,4,-2,-4,/,/
CC(C)(C)c1ccc(/C=C2\Oc3cc(O)ccc3C2=O)cc1,0,-14,1,-4,58*,50*,16*
Cc1ccc(S(=O)(=O)N2[C@@H](c3cccc(Cl)c3)C(C(=O)O)=CC[C@H]2c2cccs2)cc1,0,10,5,-6,58*,50*,15*
CC(/C=C1\SC(=S)N(CCC(=O)Nc2cccc(C(=O)O)c2)C1=O)=C\c1ccccc1,-4,-23,3,-4,37*,88*,62*
COc1cc(/C=C2\CCCc3c2nc2ccccc2c3C(=O)O)cc(Br)c1O,3,18,5,2,3,/,/

# Source: PubChem BioAssay
